AP ELISA ortho: alternative pathway complement inhibition, orthogonal assay. Human serum alternative complement pathway, LPS-coated ELISA, C3 deposition; tested in compound mixtures. inhibition, % at 5 µM. actives 0.08% (n = 62,000). AID 1235;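 active means inhibition above 30% in each of the two pooled mixtures holding the compound, so the lower value exceeds 30%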
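Medium: diluted human serum in Mg2+-EGTA GVB++. Assay system: human serum complement alternative pathway, C3 deposition onto LPS. Also added: Plate-bound LPS. Technique: Anti-C3 ELISA, OD 450 nm. Measure: percent inhibition. Incubation: 1 h at 37 °C. Dosing: 5 µM each compound, pools of ten, 50 µM per pool.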
M1 antag: blocks the rat M1 muscarinic receptor response to acetylcholine; P08482; CHO-M1 cells, Fluo-4 calcium, ACh EC80 antagonist mode; active compounds read low; B-score at 10 µM; actives 3.4% (n = 64,000); AID 628;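 active means calcium fluorescence response, raw or row-and-column corrected B-score, differing from the plate sample mean either way at a set confidence level, mostly lower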
Target sequence (P08482 whole entry, looked up): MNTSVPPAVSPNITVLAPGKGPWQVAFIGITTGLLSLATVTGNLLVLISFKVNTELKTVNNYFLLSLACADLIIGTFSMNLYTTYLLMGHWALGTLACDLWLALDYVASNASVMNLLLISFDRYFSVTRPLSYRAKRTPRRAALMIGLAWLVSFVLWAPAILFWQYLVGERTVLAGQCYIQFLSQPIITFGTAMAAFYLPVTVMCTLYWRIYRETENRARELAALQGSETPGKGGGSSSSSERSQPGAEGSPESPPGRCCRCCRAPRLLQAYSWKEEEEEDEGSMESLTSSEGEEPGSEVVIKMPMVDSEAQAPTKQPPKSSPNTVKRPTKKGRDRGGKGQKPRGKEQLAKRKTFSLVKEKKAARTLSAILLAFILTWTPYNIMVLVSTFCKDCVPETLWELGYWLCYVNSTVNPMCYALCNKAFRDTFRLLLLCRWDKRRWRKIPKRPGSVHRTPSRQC
tolC growth inh: growth inhibitors of E. coli BW25113 tolC mutant; actives 2.2% (n = 65,000); OD615; growth inhibition, % at 10 µM (by protocol); AID 573;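 active means growth inhibition at or above a cutoff equal to the mean over every tested compound plus 3 SD, cut at about 60% in these data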;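 further: growth measured after 20 h incubation at 37 °C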
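test system = E. coli BW25113 ΔtolC::kan bacteria | medium = LB with kanamycin 50 µg/mL | signal = OD at 615 nm | schedule = 37 °C, 20 h exposure | evaluation = % inhibition of E. coli growth | compound dosing = one dose of 10 µM final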
E coli WT exp: blocks growth of wild type E. coli BW25113. OD600 absorbance. growth inhibition, % at 100 µM. actives 0.15% (n = 98,000). AID 710;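 active means growth inhibition above about 50% at one test dose, limit read from the data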;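 further: growth measured after 20 h incubation at 37 °C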
M1 ag: agonists of M1 muscarinic receptor | CHO-M1 cells, Fluo-4 calcium fluorescence, agonist mode; active compounds read high | B-score at 10 µM | actives 3% (n = 64,000) | AID 626;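 active means fluorescence rise, raw or as B-score row- and column-corrected plate score, outside the 99.7% band of its plate's samples, either direction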
WNV NS2B-NS3 inh: blocks West Nile virus NS2B-NS3 protease activity. P06935. WNV NS2B-NS3 protease, fluorogenic substrate Ex360/Em465; active compounds read low. z-score (test concentration not listed). actives 0.18% (n = 65,000). AID 577; in the data active means z-score below about -3
M1 ag confirm: rat M1 muscarinic agonism, confirmation. shares compounds with M1 ag. CHO-M1 cells, Fluo-4 calcium fluorescence, agonist mode; actives lie on both sides. fluorescence change (max-min) at 10 µM. actives 19% (n = 1,700). AID 1488;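 active means fluorescence change differs from the solvent-only DMSO control mean at a set confidence level in both duplicate runs; inconclusive means differs from solvent-only control mean in just one of two runs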;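 further: an EC20 dose of acetylcholine follows compound addition during the same imaging run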
M4 ag counter: activates rat M4 receptor in counter-screen for M1 agonists. fluorescence change (max-min) at 10 µM. actives 9% (n = 1,700). shares compounds with M1 ag. CHO M4/Gqi5 cells, Fluo-4 calcium fluorescence, agonist mode; actives lie on both sides;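 active means fluorescence change differing from the plate's solvent-only control wells at 99.7% confidence in both duplicates, whether higher or lower; inconclusive means differs from solvent controls in only one of two duplicates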
Large screens that a line does not name were inactive (follow-up assays come after a bar, where shown). Rows were chosen to be rich in hits. Some 5.2% of all compounds tested hit in one or more screens of this group.

Cn1c(=O)oc2cc(S(=O)(=O)Nc3cccc(F)c3)ccc21	none
Cc1ccc(C(=O)NCCn2cc(SCC(=O)Nc3nnc(C)s3)c3ccccc32)cc1	M1 ag 2.9 | M1 ag confirm inconclusive | M4 ag counter inactive
CC1CN=C(N(C(=O)Nc2ccccc2)c2ccc(S(=O)(=O)N3CCOCC3)cc2)S1 (stereo not given)	none
CCN(CC)CC#CC(C)OCOCC#CCOC (stereo not given)	M1 ag -4.1 | M1 ag confirm inconclusive | M4 ag counter inactive
O=C(NC1CCCCCC1)C1CCN(c2nc3ccccc3o2)CC1	none
Cc1ccc(C(=O)CSc2nnc(CNc3nc(-c4ccccc4)cs3)n2C)cc1	none (no result: M1 antag, tolC growth inh, M1 ag)
CCOC(=O)CC1=C(C(=O)OCC)C(c2ccc(OC)cc2OC)C(C#N)=C(N)O1 (stereo not given)	M1 ag 6.99 | M1 ag confirm inactive | M4 ag counter inactive
N#CCCn1c2ccccc2c2nc3ccccc3nc21	none
COc1cc2c(cc1OC)C(C(=O)Nc1ccc3c(c1)OCCO3)C(c1cccnc1)N(C)C2=O (stereo not given)	none (no result: M1 antag, M1 ag)
CCN=C1SC(CC(=O)Nc2ccccc2)C(=O)N1CC (stereo not given)	M1 antag -3.76, M1 ag 10.9 | M1 ag confirm inconclusive | M4 ag counter inactive
CCc1nnc(NC(=O)CSc2nnc(CNc3ccc(F)cc3)n2C2CCCCC2)s1	none
CCc1ccc(NC(=O)CSc2nnc(SCC(=O)Nc3ccc(CC)cc3)n2N)cc1	none (no result: AP ELISA ortho, M1 antag, tolC growth inh, M1 ag, WNV NS2B-NS3 inh)
Cc1ccc2c(c1)C(c1ccccc1)N(C(=O)c1ccc(Br)o1)CC(=O)N2 (stereo not given)	none
Cc1ccc(S(=O)(=O)C2(C(=O)N3CCCCC3C)CC2)cc1 (stereo not given)	none
COc1ccc(OC)c(NC(=O)C2CCCN(S(=O)(=O)c3cccc4cccnc34)C2)c1 (stereo not given)	M1 ag 5.03 | M1 ag confirm -32.6 | M4 ag counter inactive
CC1(C)Cc2c(C#N)c(N3CCOCC3)nc(Cc3ccccc3)c2CO1	M1 ag 4.22 (no result: AP ELISA ortho) | M1 ag confirm inactive | M4 ag counter inconclusive
CCN(CC)S(=O)(=O)c1cccc(C(=O)Nc2nc3cc4c(cc3s2)OCCO4)c1	none (no result: E coli WT exp)
O=C(Nc1cccc(-c2nc3ccccc3[nH]2)c1)c1cccc(NC(=O)c2ccco2)c1	M1 ag 5.1 | M1 ag confirm inactive | M4 ag counter inactive
O=c1c(C(c2nnnn2C2CCCCC2)N2CCCCC2)coc2ccc(Cl)cc12 (stereo not given)	none
Cc1ccc(-c2cc(C(=O)Nc3nn[nH]n3)c3ccccc3n2)cc1	none (no result: AP ELISA ortho, M1 antag, tolC growth inh, M1 ag, WNV NS2B-NS3 inh)
CCOc1ccc2noc3c2c1C(=O)c1ccccc1-3	M1 antag -9.6, M1 ag 397 | M1 ag confirm 3216 | M4 ag counter 2874
CCOC(=O)Cc1nnc2c(Nc3ccccc3F)nc3nonc3n12	tolC growth inh 79, M1 ag 4.3 | M1 ag confirm inconclusive | M4 ag counter inactive
CCOC(=O)NCC(C#CCN(CC)CC)N(CC)CC (stereo not given)	none
N#Cc1nc(COc2ccccc2)oc1N1CCN(c2cccc(Cl)c2)CC1	M1 ag 4.11 | M1 ag confirm 122 | M4 ag counter inconclusive
CCOc1ccc2nc(N3CCC(C(=O)N4CCN(c5ncccn5)CC4)CC3)sc2c1	none (no result: E coli WT exp)
CCOC(=O)C1CCN(c2nc3ccccc3nc2C(C#N)C(=O)OC(C)COC)CC1 (stereo not given)	M1 ag 6.21 | M1 ag confirm inconclusive | M4 ag counter inactive
O=C(CSc1nnc(Cn2nnc3ccccc32)o1)N(Cc1ccc(F)cc1)c1ccccc1	M1 ag 6.18 | M1 ag confirm -33.9 | M4 ag counter inactive
CC(=O)c1cc2c(cc1NC(=O)Nc1cccc(Cl)c1)OCCO2	M1 ag 19 | M1 ag confirm inactive | M4 ag counter inactive
Cn1c2ccc(Cl)cc2c2nc3ccccc3nc21	M1 ag 17.9 | M1 ag confirm inactive | M4 ag counter inactive
COC(=O)/C=c1/s/c(=C(/C#N)C(=O)N2CCCCC2)n(-c2ccccc2)c1=O	none (no result: E coli WT exp)
CCc1cc2c(NCCC(=O)O)ncnc2s1	M1 ag 11.4 | M1 ag confirm inactive | M4 ag counter inactive
Cc1ccc(S(=O)(=O)N2CCC(C(=O)N[C@@H](Cc3ccccc3)C(=O)O)CC2)cc1	M1 ag 1.6 | M1 ag confirm inactive | M4 ag counter inconclusive
CC1CCCCN1C(=O)CSCC(=O)Nc1nc(-c2cccs2)cs1 (stereo not given)	M1 ag 7.96 | M1 ag confirm inactive | M4 ag counter inactive
CC1=C(C#N)C(=O)OC(C)(C)C1	M1 ag 15, WNV NS2B-NS3 inh -8.2 (no result: AP ELISA ortho) | M1 ag confirm inactive | M4 ag counter inactive
Cn1c(=O)c2c(SCC(=O)N3CCCc4ccccc43)nc(CC(C)(C)C)nc2n(C)c1=O	none
COc1ccc(C(=O)NCc2cn3ccsc3n2)cc1OC	none
Cc1ccc(-c2nc(CSCC(=O)N3CCN(c4ccccn4)CC3)c(C)o2)cc1	M1 antag -2.3, M1 ag 5.6 | M1 ag confirm inconclusive | M4 ag counter inactive
O=C(CCCN1C(=O)c2ccccc2C1=O)Nc1ccccc1C(=O)N1CCOCC1	M1 ag 2.3 | M1 ag confirm inactive | M4 ag counter inactive
Cn1c(=O)cc(SCC(=O)Nc2cccnc2)c2ccccc21	M1 ag 2.7 | M1 ag confirm inactive | M4 ag counter inactive
C=CCN1C(=O)C(O)(CC(=O)c2ccc(N)cc2)c2ccccc21 (stereo not given)	none (no result: WNV NS2B-NS3 inh)
CCOC(=O)c1cccc(NC(=O)CSc2nc3cccnc3n2C)c1	M1 ag 3.3 | M1 ag confirm inactive | M4 ag counter inactive
O=C(CN1CCN(Cc2ccc(Cl)cc2)C1=O)NCCN1CCCC1	none (no result: E coli WT exp)
O=C(Nc1ccc2c(c1)OCO2)C1CCCN(S(=O)(=O)Cc2ccccc2)C1 (stereo not given)	M1 antag -2.5, M1 ag 3.9 | M1 ag confirm inactive | M4 ag counter inactive
CCOC(=O)C1CCN(c2nc3ccccc3nc2C(C#N)C(=O)OCCOC)CC1 (stereo not given)	M1 ag 6.21 | M1 ag confirm inactive | M4 ag counter inactive
CC(=O)Nc1ccc(S(=O)(=O)N2CCN(C)CC2)cc1	none (no result: AP ELISA ortho, M1 antag, tolC growth inh, M1 ag, WNV NS2B-NS3 inh)
CCOc1ccc(NS(=O)(=O)c2ccc(N)cc2)cc1	none (no result: AP ELISA ortho, M1 antag, tolC growth inh, M1 ag, WNV NS2B-NS3 inh)
O=C1c2ccccc2-c2onc3ccc(NCc4ccco4)c1c23	M1 ag 183 (no result: AP ELISA ortho) | M1 ag confirm 624 | M4 ag counter 1149
COc1cc(OC)c2nc(C)c3c(c2c1)N(c1ccc(O)cc1)CC3	none (no result: AP ELISA ortho, M1 antag, tolC growth inh, M1 ag, WNV NS2B-NS3 inh)
Cc1cc(C)n(-c2ncnc3sc4c(c23)CCCC4)n1	none
